Measurements from ChEMBL document CHEMBL1135734, “Side-chain lactam-bridge conformational constraints differentiate the activities of salmon and human calcitonins and reveal a new design concept for potent calcitonin analogues” (J Med Chem, 2002).

How the values were obtained:
[1] = molecular target: T1, Calcitonin receptor (Rattus norvegicus) (UniProt P32214); test: Affinity for calcitonin receptor of rat brain relative to [125I]-salmon calcitonin
T1 sequence (whole entry): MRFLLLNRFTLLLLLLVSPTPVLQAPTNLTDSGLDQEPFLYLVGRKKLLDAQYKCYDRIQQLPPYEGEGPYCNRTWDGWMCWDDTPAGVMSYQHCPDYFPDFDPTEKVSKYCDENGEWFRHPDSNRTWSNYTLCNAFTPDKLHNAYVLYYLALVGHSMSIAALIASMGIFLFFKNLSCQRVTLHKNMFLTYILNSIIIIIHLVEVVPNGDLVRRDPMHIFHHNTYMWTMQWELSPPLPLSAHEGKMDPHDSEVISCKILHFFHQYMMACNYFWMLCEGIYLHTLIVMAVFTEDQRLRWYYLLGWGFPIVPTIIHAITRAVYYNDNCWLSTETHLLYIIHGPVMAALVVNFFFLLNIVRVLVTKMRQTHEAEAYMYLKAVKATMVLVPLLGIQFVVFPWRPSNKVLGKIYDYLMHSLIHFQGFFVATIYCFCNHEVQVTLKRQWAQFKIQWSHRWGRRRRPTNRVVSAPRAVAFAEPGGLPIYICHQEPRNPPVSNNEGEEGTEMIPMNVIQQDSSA
Outline: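 Male Sprague–Dawley rat (250–350 g) brain membranes (~0.63 mg protein/tube) were shaken on ice for 30 min with 10 pM final [125I-Tyr22]sCT and competitor in 50 mM Tris-HCl pH 7.4 with 34 μM bacitracin. Tubes were centrifuged and the pellets washed, SDS-solubilized and scintillation counted. Nonspecific binding was taken with 1 μM sCT. IC50 came from probit analysis, and relative affinity set sCT = 100%.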

[2] = molecular target: T2, Calcitonin receptor (Homo sapiens) (UniProt P30988)
T2 sequence (whole entry): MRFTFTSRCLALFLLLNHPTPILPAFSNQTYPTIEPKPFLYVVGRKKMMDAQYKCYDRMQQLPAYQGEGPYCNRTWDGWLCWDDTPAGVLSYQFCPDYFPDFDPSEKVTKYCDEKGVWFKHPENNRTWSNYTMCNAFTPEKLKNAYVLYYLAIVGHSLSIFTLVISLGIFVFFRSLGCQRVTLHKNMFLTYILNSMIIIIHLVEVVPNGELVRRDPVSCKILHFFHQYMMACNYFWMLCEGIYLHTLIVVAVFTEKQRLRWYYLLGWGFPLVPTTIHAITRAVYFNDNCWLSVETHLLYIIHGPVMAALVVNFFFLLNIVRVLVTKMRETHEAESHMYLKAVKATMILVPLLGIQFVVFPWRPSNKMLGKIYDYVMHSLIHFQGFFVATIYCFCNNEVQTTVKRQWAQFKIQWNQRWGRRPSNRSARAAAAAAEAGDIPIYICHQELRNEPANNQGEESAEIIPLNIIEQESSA

Compound | Relative affinity [1] | ED50 [2]
CC[C@H](C)[C@H](NC(=O)[C@H](C)NC(=O)[C@@H](NC(=O)[C@H](CCC(N)=O)NC(=O)[C@@H]1CCCN1C(=O)[C@H](Cc1ccccc1)NC(=O)[C@@H](N[C@@H](Cc1c[nH]cn1)C(=O)N[C@@H](Cc1ccccc1)C(=O)[C@@H]1CCCN1C(=O)[C@H](CC(N)=O)NC(=O)[C@H](Cc1ccccc1)NC(=O)[C@H](CC(=O)O)NC(=O)[C@H](CCC(N)=O)NC(=O)[C@@H](NC(=O)[C@H](Cc1ccc(O)cc1)NC(=O)[C@@H](NC(=O)CNC(=O)[C@H](CC(C)C)NC(=O)[C@H](CCSC)NC(=O)[C@H](CS)NC(=O)[C@@H](NC(=O)[C@H](CO)NC(=O)[C@H](CC(C)C)NC(=O)[C@H](CC(N)=O)NC(=O)CNC(=O)[C@@H](N)CS)[C@@H](C)O)[C@@H](C)O)[C@@H](C)O)[C@@H](C)O)[C@H](C)O)C(=O)NCC(=O)N[C@H](C(=O)NCC(=O)N[C@@H](C)C(=O)N1CCC[C@H]1C(N)=O)C(C)C | 0.02 | 99 nM
CC[C@H](C)[C@H](NC(=O)[C@H](C)NC(=O)[C@@H](NC(=O)[C@H](CCC(N)=O)NC(=O)[C@H]1CCCN1C(=O)[C@H](Cc1ccccc1)NC(=O)[C@@H](NC(Cc1c[nH]cn1)C(=O)N[C@@H](Cc1ccccc1)C(=O)[C@H](CCCCN)NC(=O)[C@H](CC(N)=O)NC(=O)[C@H](Cc1ccccc1)NC(=O)[C@H](CC(=O)O)NC(=O)[C@H](CCC(N)=O)NC(=O)[C@@H](NC(=O)[C@H](Cc1ccc(O)cc1)NC(=O)[C@@H](NC(=O)CNC(=O)[C@H](CC(C)C)NC(=O)[C@H](CCSC)NC(=O)[C@H](CS)NC(=O)[C@@H](NC(=O)[C@H](CO)NC(=O)[C@H](CC(C)C)NC(=O)[C@H](CC(N)=O)NC(=O)CNC(=O)[C@@H](N)CS)[C@@H](C)O)[C@@H](C)O)[C@@H](C)O)[C@@H](C)O)[C@@H](C)O)C(=O)NCC(=O)N[C@H](C(=O)NCC(=O)N[C@@H](C)C(=O)N1CCC[C@@H]1C(N)=O)C(C)C (some centres not stated) | 0.015 | 0.6 nM
CC(C)C[C@H](NC(=O)[C@H](CCCCN)NC(=O)CNC(=O)[C@H](CC(C)C)NC(=O)[C@@H](NC(=O)[C@H](CS)NC(=O)[C@@H](NC(=O)[C@H](CO)NC(=O)[C@H](CC(C)C)NC(=O)[C@H](CC(N)=O)NC(=O)[C@H](CO)NC(=O)[C@@H](N)CS)[C@@H](C)O)C(C)C)C(=O)N[C@@H](CO)C(=O)N[C@@H](CCC(N)=O)C(=O)N[C@@H](CCC(=O)O)C(=O)N[C@@H](CC(C)C)C(=O)N[C@H]1CC(=O)NCCC[C@@H](C(=O)N[C@@H](Cc2ccc(O)cc2)C(=O)N2CCC[C@@H]2C(=O)N[C@@H](CCCN=C(N)N)C(=O)N[C@H](C(=O)N[C@@H](CC(N)=O)C(=O)N[C@H](C(=O)NCC(=O)N[C@@H](CO)C(=O)NCC(=O)N[C@H](C(=O)N2CCC[C@@H]2C(N)=O)[C@@H](C)O)[C@@H](C)O)[C@@H](C)O)NC(=O)[C@H](CCC(N)=O)NC(=O)[C@H](CC(C)C)NC(=O)[C@H](CCCCN)NC1=O | 120 | 0.091 nM
CC(C)C[C@H](NC(=O)[C@H](CCCCN)NC(=O)CNC(=O)[C@H](CC(C)C)NC(=O)[C@@H](NC(=O)[C@H](CS)NC(=O)[C@@H](NC(=O)[C@H](CO)NC(=O)[C@H](CC(C)C)NC(=O)[C@H](CC(N)=O)NC(=O)[C@H](CO)NC(=O)[C@@H](N)CS)[C@@H](C)O)C(C)C)C(=O)N[C@@H](CO)C(=O)N[C@@H](CCC(N)=O)C(=O)N[C@@H](CCC(=O)O)C(=O)N[C@@H](CC(C)C)C(=O)N[C@H]1CC(=O)NCCC[C@@H](C(=O)N[C@@H](Cc2ccc(O)cc2)C(=O)N2CCC[C@@H]2C(=O)N[C@@H](CCCN=C(N)N)C(=O)N[C@H](C(=O)N[C@@H](CC(N)=O)C(=O)N[C@H](C(=O)NCC(=O)N[C@@H](CO)C(=O)NCC(=O)N[C@H](C(=O)N2CCC[C@@H]2C(N)=O)[C@@H](C)O)[C@@H](C)O)[C@@H](C)O)NC(=O)[C@H](Cc2cn(N)cn2)NC(=O)[C@H](CC(C)C)NC(=O)[C@H](CCCCN)NC1=O | 150 | 0.053 nM
CCCC[C@H](NC(=O)[C@H](Cc1c[nH]cn1)NC(=O)[C@H](CC(C)C)NC(=O)[C@H](CCCCN)NC(=O)[C@H](CC(N)=O)NC(=O)[C@H](CC(C)C)NC(=O)[C@H](CCC(=O)O)NC(=O)[C@H](CCC(N)=O)NC(=O)[C@H](CO)NC(=O)[C@H](CC(C)C)NC(=O)[C@H](CCCCN)NC(=O)CNC(=O)[C@H](CC(C)C)NC(=O)[C@@H](NC(=O)[C@H](CS)NC(=O)[C@@H](NC(=O)[C@H](CO)NC(=O)[C@H](CC(C)C)NC(=O)[C@H](CC(N)=O)NC(=O)[C@H](CO)NC(=O)[C@@H](N)CS)[C@@H](C)O)C(C)C)C(=O)N[C@@H](Cc1ccc(O)cc1)C(=O)N1CCC[C@@H]1C(=O)N[C@@H](CCCN=C(N)N)C(=O)N[C@H](C(=O)N[C@@H](CC(N)=O)C(=O)N[C@H](C(=O)NCC(=O)N[C@@H](CO)C(=O)NCC(=O)N[C@H](C(=O)N1CCC[C@@H]1C(N)=O)[C@@H](C)O)[C@@H](C)O)[C@@H](C)O | 92 | 0.046 nM
CC[C@H](C)[C@H](NC(=O)[C@H](C)NC(=O)[C@@H](NC(=O)[C@H](CCC(N)=O)NC(=O)[C@H]1CCCN1C(=O)[C@H](Cc1ccccc1)NC(=O)[C@@H](N[C@@H](Cc1c[nH]cn1)C(=O)NC(CCCCN)C(=O)[C@@H]1CCCN1C(=O)[C@H](CC(N)=O)NC(=O)[C@H](Cc1ccccc1)NC(=O)[C@H](CC(=O)O)NC(=O)[C@H](CCC(N)=O)NC(=O)[C@@H](NC(=O)[C@H](Cc1ccc(O)cc1)NC(=O)[C@@H](NC(=O)CNC(=O)[C@H](CC(C)C)NC(=O)[C@H](CCSC)NC(=O)[C@H](CS)NC(=O)[C@@H](NC(=O)[C@H](CO)NC(=O)[C@H](CC(C)C)NC(=O)[C@H](CC(N)=O)NC(=O)CNC(=O)[C@@H](N)CS)[C@@H](C)O)[C@@H](C)O)[C@@H](C)O)[C@@H](C)O)[C@@H](C)O)C(=O)NCC(=O)N[C@H](C(=O)NCC(=O)N[C@@H](C)C(=O)N1CCC[C@@H]1C(N)=O)C(C)C (some centres not stated) | < 0.0075 | 104 nM
